Measurements reported in ChEMBL document CHEMBL1287760, “Optimization of purine-nitrile TbcatB inhibitors for use in vivo and evaluation of efficacy in murine models” (Bioorg Med Chem, 2010).
Converted amounts (≈) assume the structure as drawn.

Assays:
Mus musculus [1] = assay: Stability of the compound in po dosed mouse blood; format: ADME, organism-based; conditions: in vivo
Outline: (§1)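 Oral gavage of compound suspensions to female Balb/c mice; blood sampled retro-orbitally at 1, 2 and 4 h (one sample per mouse) and by cardiac puncture at 48 h. Parent compound and metabolites measured by UPLC–MS; metabolite identity assigned by MS/MS against a synthesized standard.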

[2] = Half life in CD1 mouse plasma by UPLC-MS analysis; format: ADME, cell-free
Outline: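 Half-life in mouse plasma measured at 37 °C.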

[3] = Toxicity in human erythrocyte assessed as hemolysis at 10 uM after 5 hrs; format: cell-based; conditions: erythrocytes, read-out: Activity
Outline: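 Human erythrocytes washed three times after spinning whole blood at 1000g for 5 min. Test compound at 10 µM final, 2% hematocrit. PBS negative control; 0.4% saponin dilution series as standard. After centrifugation, supernatant absorbance read at 414 nm and % hemolysis taken from the calibration curve. Triplicate.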

[4] = Therapeutic index, ratio of EC50 for human cells to EC50 for Trypanosoma brucei; conditions: human cells versus Trypanosoma brucei, read-out: Ratio EC50
Outline: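 Index = EC50 against the most sensitive mammalian line (HEK 293, Hep G2, BJ, Raji) divided by EC50 against T.b. brucei.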

[5] = Permeability of the compound assessed as ratio of compound in acceptor chamber to amount of compound in donor chamber at pH 7.4 by PAMPA assay; format: ADME
Trypanosoma brucei = assay: Antitrypanosomal activity against Trypanosoma brucei after 48 hrs; format: functional, organism-based
[6] = Permeability of the compound assessed as ratio of compound in acceptor chamber to amount of compound in donor chamber at pH 3 by PAMPA assay; format: ADME
[7] = Half life in CD1 mouse liver microsomes by UPLC-MS analysis; format: ADME, Microsome; conditions: CD1, mouse, liver microsomes
Outline: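 CD-1 female mouse liver microsomes in 0.1 M potassium phosphate pH 7.4 with EDTA and NADPH-regenerating solutions, 37 °C, shaken. Samples at 0, 0.5, 1 and 2 h quenched with cold acetonitrile containing caffeine internal standard. UPLC–MS (SIR) read-out. Log peak-area ratio versus time gives slope; k = −2.303 × slope, t1/2 = 0.693/k.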

[8] = Aqueous solubility of compound in deionized water; format: physicochemical
Outline: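 Aqueous solubility measured in deionized water.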

[9] = Inhibition of Trypanosoma brucei cathepsin B expressed in Pichia pastoris
[10] = Chemical stability in phosphate buffered saline at pH 7.4 after 14 days; format: physicochemical; conditions: buffer, pH 7.4, 336 h
Outline: (§2)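 Stability in PBS (pH 3, 5 and 7.4) followed over 14 days for non-metabolic degradation.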

Raji = assay: Cytotoxicity against human Raji cells after 72 hrs by alamar blue assay; format: cell-based
[11] = Chemical stability in dimethyl sulfoxide at pH 5 after 14 days; format: physicochemical; conditions: buffer, pH 5, 336 h
Outline: (§3)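 DMSO stability followed over 14 days for non-metabolic degradation.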

[12] = Chemical stability in phosphate buffered saline at pH 5 after 14 days; format: physicochemical; conditions: buffer, pH 5, 336 h; outline: as §2
BJ = assay: Cytotoxicity against human BJ cells after 72 hrs by alamar blue assay; format: cell-based
[13] = Chemical stability in dimethyl sulfoxide at pH 7.4 after 14 days; format: physicochemical; conditions: buffer, pH 7.4, 336 h; outline: as §3
[14] = Chemical stability in phosphate buffered saline at pH 3 after 14 days; format: physicochemical; conditions: buffer, pH 3, 336 h; outline: as §2
HepG2 = assay: Cytotoxicity against human HepG2 cells after 72 hrs by alamar blue assay; format: cell-based; conditions: hepg2, 72 h
[15] = Permeability of the compound assessed as ratio of compound in acceptor chamber to amount of compound in donor chamber at pH 5 by PAMPA assay; format: ADME
[16] = Chemical stability in dimethyl sulfoxide at pH 3 after 14 days; format: physicochemical; conditions: buffer, pH 3, 336 h; outline: as §3
Mus musculus [17] = assay: Stability of the compound in po dosed mouse blood assessed as 3-(2-cyano-6-(3,4-dichlorobenzylamino)-9H-purin-9-yl)propanoic acid level; format: ADME, organism-based; conditions: in vivo; outline: as §1
HEK293 = assay: Cytotoxicity against human HEK293 cells after 72 hrs by alamar blue assay; format: cell-based; conditions: hek293, 72 h
Mus musculus [18] = assay: Stability of the compound in po dosed mouse blood assessed as 3-(2-cyano-6-(3,4-dichlorobenzylamino)-9H-purin-9-yl)propanoic acid level after 1 hr; format: ADME, organism-based; conditions: in vivo; outline: as §1
Mus musculus [19] = assay: Stability of the compound in po dosed mouse blood assessed as 3-(2-cyano-6-(3,4-dichlorobenzylamino)-9H-purin-9-yl)propanoic acid level after 4 hrs; format: ADME, organism-based; conditions: in vivo; outline: as §1

Structure (SMILES): COCCCn1cnc2c(NCc3ccc(Cl)c(Cl)c3)nc(C#N)nc21
- Stability (Mus musculus [1]): Unstable
- half-life [2]: 40.9 h
- hemolysis at 5 h, 10 µM [3]: 0.7%
- selectivity ratio [4]: > 10
- Ratio [5]: 1770
- EC50 (Trypanosoma brucei): 2400 nM
- Ratio [6]: 1800
- half-life [7]: 0.53 h
- solubility [8]: 4.2 µM (≈ 1.64 µg/mL)

Structure (SMILES): N#Cc1nc(NCc2ccc(Cl)c(Cl)c2)c2ncn(CCC(=O)O)c2n1
- EC50 (Trypanosoma brucei): > 25000 nM
- IC50 [9]: 2600 nM

Structure (SMILES): N#Cc1nc(NCc2ccc(Cl)c(Cl)c2)c2ncn(CCCO)c2n1
- Stability [10]: Stable
- Activity (Raji): Non-toxic
- Stability [11]: Stable
- Stability [12]: Stable
- Activity (BJ): Non-toxic
- Stability [13]: Stable
- half-life [2]: 5.1 h
- hemolysis at 5 h, 10 µM [3]: 0.7%
- Stability [14]: Stable
- Activity (HepG2): Non-toxic
- selectivity ratio [4]: > 20
- Ratio [5]: 1300
- EC50 (Trypanosoma brucei): 1400 nM
- Ratio [15]: 960
- Stability [16]: Stable
- Ratio [6]: 1500
- half-life [7]: 0.6 h
- Stability (Mus musculus [17]): > 50 µM
- Activity (HEK293): Non-toxic
- solubility [8]: 10.4 µM (≈ 3.92 µg/mL)
- Stability (Mus musculus [18]): Unstable
- Stability (Mus musculus [19]): Unstable
